Data on two molecules can be found in ChEMBL document CHEMBL1926564, “Design, synthesis and biological activity of original pyrazolo-pyrido-diazepine, -pyrazine and -oxazine dione derivatives as novel dual Nox4/Nox1 inhibitors” (Bioorg Med Chem, 2011).

The target in series [1] is T1, NADPH oxidase 1 (Homo sapiens, UniProt Q9Y5S8).
T1 sequence (Q9Y5S8 whole entry): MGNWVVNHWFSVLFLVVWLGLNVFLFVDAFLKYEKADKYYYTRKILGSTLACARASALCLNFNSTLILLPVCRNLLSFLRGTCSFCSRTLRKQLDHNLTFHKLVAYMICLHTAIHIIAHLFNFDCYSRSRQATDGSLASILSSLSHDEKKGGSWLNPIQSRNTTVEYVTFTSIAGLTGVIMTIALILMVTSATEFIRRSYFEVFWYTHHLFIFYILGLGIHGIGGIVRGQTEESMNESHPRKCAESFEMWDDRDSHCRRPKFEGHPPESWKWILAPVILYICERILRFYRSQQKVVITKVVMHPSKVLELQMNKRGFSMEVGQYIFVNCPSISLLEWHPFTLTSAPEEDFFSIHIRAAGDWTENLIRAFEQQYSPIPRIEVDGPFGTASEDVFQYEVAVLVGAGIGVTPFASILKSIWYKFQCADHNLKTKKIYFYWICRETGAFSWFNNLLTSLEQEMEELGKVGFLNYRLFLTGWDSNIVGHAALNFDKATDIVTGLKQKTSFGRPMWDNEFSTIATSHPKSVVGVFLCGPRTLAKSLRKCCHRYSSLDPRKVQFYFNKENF
In words: Antagonist activity at human NOX1 expressed in CHO cell membrane coexpressing tetracylin repressor assessed as inhibition of ROS production after 20 mins by cell-free amplex red assay. The class given is functional. The gist of the method: (§1)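 Membranes from tetracycline-induced (24 h) Nox-expressing cells or human PMN (Nox2), sucrose-gradient purified; or xanthine oxidase. Incubated in PBS with Amplex Red, HRP and cofactors; NADPH (Nox) or xanthine starts ROS. Compound 1 nM–100 µM, 20 min at 37 °C, plate-reader. Background without membranes or agonist. Ki by Cheng-Prusoff; mean of ≥3 experiments in triplicate.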

For series [2], the target named is T2, NADPH oxidase 2 (Homo sapiens, UniProt P04839).
T2 sequence (P04839 whole entry): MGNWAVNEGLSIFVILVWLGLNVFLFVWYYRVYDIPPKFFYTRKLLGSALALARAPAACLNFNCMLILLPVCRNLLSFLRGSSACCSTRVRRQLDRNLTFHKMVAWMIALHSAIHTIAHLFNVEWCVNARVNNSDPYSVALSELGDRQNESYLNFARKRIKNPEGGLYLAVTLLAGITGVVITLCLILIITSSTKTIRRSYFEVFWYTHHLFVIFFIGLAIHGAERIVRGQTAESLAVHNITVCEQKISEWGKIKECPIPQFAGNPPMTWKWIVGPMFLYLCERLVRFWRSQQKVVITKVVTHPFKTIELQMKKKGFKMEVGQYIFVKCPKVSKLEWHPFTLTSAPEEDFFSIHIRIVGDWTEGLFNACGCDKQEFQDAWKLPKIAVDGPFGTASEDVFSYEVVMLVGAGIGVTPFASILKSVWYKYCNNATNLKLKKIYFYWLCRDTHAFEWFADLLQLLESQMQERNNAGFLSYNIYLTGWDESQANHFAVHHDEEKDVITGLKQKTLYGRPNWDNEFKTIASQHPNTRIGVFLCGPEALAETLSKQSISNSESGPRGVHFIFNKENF
The series is described as follows: Antagonist activity at human NOX2 in human polymorphonuclear cell membrane assessed as inhibition of ROS production after 20 mins by cell-free amplex red assay. The class given is functional. Put shortly:
as §1

For series [3], the target named is T3, NADPH oxidase 5 (Homo sapiens, UniProt Q96PH1).
T3 sequence (Q96PH1 whole entry): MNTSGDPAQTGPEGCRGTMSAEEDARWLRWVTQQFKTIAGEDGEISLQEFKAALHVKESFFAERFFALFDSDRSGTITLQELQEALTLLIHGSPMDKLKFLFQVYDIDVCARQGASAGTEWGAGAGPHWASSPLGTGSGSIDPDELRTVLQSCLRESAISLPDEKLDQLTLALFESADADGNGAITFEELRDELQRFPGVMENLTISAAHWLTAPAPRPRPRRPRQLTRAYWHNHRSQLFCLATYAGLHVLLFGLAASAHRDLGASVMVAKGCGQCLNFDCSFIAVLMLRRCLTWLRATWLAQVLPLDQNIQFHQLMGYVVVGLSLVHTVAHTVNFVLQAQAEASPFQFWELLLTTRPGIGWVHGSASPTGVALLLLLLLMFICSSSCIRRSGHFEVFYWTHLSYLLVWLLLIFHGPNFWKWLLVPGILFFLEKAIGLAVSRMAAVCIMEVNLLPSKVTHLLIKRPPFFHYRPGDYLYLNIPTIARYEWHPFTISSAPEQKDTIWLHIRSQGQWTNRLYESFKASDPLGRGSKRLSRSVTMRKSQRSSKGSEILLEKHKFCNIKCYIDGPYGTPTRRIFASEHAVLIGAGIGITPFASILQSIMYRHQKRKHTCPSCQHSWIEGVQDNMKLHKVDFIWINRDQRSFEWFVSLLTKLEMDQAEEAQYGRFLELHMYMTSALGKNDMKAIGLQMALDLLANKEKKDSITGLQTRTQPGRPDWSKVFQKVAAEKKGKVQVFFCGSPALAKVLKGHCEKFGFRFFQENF
In words: Antagonist activity at human NOX5 assessed as inhibition of ROS production after 20 mins by cell-free amplex red assay. The format is functional. The gist of the method:
as §1

Series [4] can be described thus: Half life in Sprague-Dawley rat at 5 mg/kg, iv. The format is ADME, organism-based. Also noted: dose 5 mg/kg, route intravenous. Particulars: in vivo. Put shortly:
(§2)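 Rats in two groups of three: 5 mg/kg iv in EDPW (10% EtOH, 10% DMA, 30% PG, 50% water) or 10 mg/kg oral in aqueous 0.5% CMC/0.25% Tween 20. Carotid arterial cannula blood sampled up to 24 h. Plasma levels by LC/MS/MS (LLOQ 1.00 ng/mL); noncompartmental analysis.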

The nature of series [5]: Clearance in Sprague-Dawley rat at 5 mg/kg, iv. The format is ADME, organism-based. Also noted: dose 5 mg/kg, route intravenous. Particulars: in vivo. Put shortly:
as §2

Series [6] can be described thus: AUC (infinity) in Sprague-Dawley rat at 10 mg/kg, po. The format is ADME, organism-based. Also noted: dose 10 mg/kg, route oral, time infinity. Particulars: plasma. Put shortly:
as §2

Series [7] is described as follows: Tmax in Sprague-Dawley rat at 10 mg/kg, po. The format is ADME, organism-based. Set-up: dose 10 mg/kg, route oral. Particulars: in vivo. The gist of the method:
as §2

A short description of series [8]: Clearance in human liver microsomes assessed per mg of protein at 0.5 uM. The format is ADME, Microsome. Particulars: read-out: CLH. The gist of the method:
(§3)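 Pooled rat (male Sprague Dawley) or human (mixed-sex) liver microsomes at 0.5 mg/mL final, 0.1 M phosphate pH 7.4, compound 0.5 µM final, 0.25% DMSO, 37 °C; 1 mM NADPH starts reaction. Sampled 0–45 min, methanol quench with internal standard, LC/MS-MS; intrinsic clearance from compound loss.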
(Microsomes from liver hold many membrane-bound enzymes, among them those of drug oxidation.)

A short description of series [9]: Clearance in Sprague-Dawley rat liver microsomes assessed per mg of protein at 0.5 uM. The class given is ADME, Microsome. Particulars: read-out: CLH. Put shortly:
as §3

Usually Ki stands for a measure of affinity in units of concentration, obtained from inhibition or displacement. By half-life is commonly meant how long it takes for the measured level to halve. A high value points to slow loss. By clearance is commonly meant the volume of plasma or blood freed of the substance per unit of time. In general, AUC(0-inf) refers to the area under the concentration-time curve extrapolated to infinity. A higher AUC(0-inf) goes with more exposure. What is called Tmax is the time from dosing to the highest level. In the case of `Cl.O=c1c2c3n(c(=O)cc2[nH]n1-c1ccccc1Cl)CCCN(Cc1ccccc1)C3`, the Ki in [1] was 101 nM; in [2], 1340 nM; in series [3], 414 nM. The molecule further had a half-life in series [4] of 2.71 h. For the same molecule, the clearance in series [5] was 2.17 mL/min/kg. Also, in series [6], the AUC(0-inf) turned out to be 41400 ng·h/mL. Also, in series [7], the Tmax was found to be 0.33 h. The microsomal CLint at 0.5 µM in series [8] worked out at 35 µL/min/mg; in series [9], 64 µL/min/mg.

Turning to `Cl.O=c1c2c3n(c(=O)cc2[nH]n1-c1ccccc1Cl)CCCN(Cc1ccccn1)C3`, the Ki stood at 113 nM in [1], 1140 nM in series [2] and 543 nM in series [3]. In addition, in series [4], the half-life was 5.62 h. In addition, the clearance in series [5] was 7.67 mL/min/kg. This molecule registered an AUC(0-inf) in [6] of 9900 ng·h/mL. The Tmax in series [7] came to 0.25 h. The microsomal CLint at 0.5 µM in series [8] amounted to 13.9 µL/min/mg; in series [9], 27.5 µL/min/mg.
